Laboratory results published in ChEMBL document CHEMBL1165950, “Design and synthesis of new potent anticancer pyrazoles with high FLT3 kinase inhibitory selectivity” (Bioorg Med Chem, 2010).

Key:
Assay type in all cases: functional
[1] = system: EKVX; experiment: Cytotoxicity against human EKVX cells assessed as cell growth at 100 nM after 48 hrs by sulforhodamine B assay; conditions: read-out: Activity
[2] = system: EKVX; experiment: Cytotoxicity against human EKVX cells assessed as cell growth at 0.01 uM after 48 hrs by sulforhodamine B assay; conditions: read-out: Activity
[3] = system: NCI-H460; experiment: Cytotoxicity against human NCI-H460 cells assessed as cell growth at 100 nM after 48 hrs by sulforhodamine B assay; conditions: NCI-H460, 48 h, read-out: Activity
[4] = system: 786-0; experiment: Cytotoxicity against human 786-0 cells assessed as cell growth at 1 uM after 48 hrs by sulforhodamine B assay; conditions: 786-0, 48 h, read-out: Activity
Outline: (§1)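 NCI-60 five-dose screen. Cells were grown in RPMI 1640 with 5% FBS and 2 mM L-glutamine, plated at 5000–40,000 cells/well and preincubated for 24 h. Time-zero plates were TCA-fixed. DMSO-solubilized drug was added at five concentrations (10-fold or ½-log serial dilutions) for 48 h at 37 °C, 5% CO2. Cells were TCA-fixed, stained with 0.4% SRB and read at 515 nm. Percent growth used time-zero, control and test absorbances.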

[5] = system: HL-60(TB); experiment: Cytotoxicity against human HL-60(TB) cells assessed as cell growth at 100 nM after 48 hrs by sulforhodamine B assay; conditions: HL-60, 48 h, read-out: Activity
Outline: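 NCI 60-cell panel. Cells are grown in RPMI 1640 with 5% FBS and 2 mM L-glutamine, seeded at 5000–40,000 cells/well according to doubling time, and preincubated 24 h. Time-zero plates are TCA-fixed. Compound from DMSO stock is given at five 10-fold or 1/2-log concentrations for 48 h at 37 °C, 5% CO2. Suspension cells are fixed with 80% TCA (final 16%) and SRB-stained, with absorbance at 515 nm. Percent growth is derived from Tz, control and test readings.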

[6] = system: UACC-257; experiment: Cytotoxicity against human UACC257 cells assessed as cell growth at 0.01 uM after 48 hrs by sulforhodamine B assay; conditions: UACC-257, 48 h, read-out: Activity
[7] = system: SK-MEL-2; experiment: Growth inhibition of human SK-MEL-2 cells after 48 hrs by sulforhodamine B assay; conditions: SK-MEL-2, 48 h; for CC50: read-out: LC50 (the source's name)
Outline: (§2)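 NCI 60-cell screen, five-dose mode. Cells grown in RPMI 1640 with 5% FBS and 2 mM L-glutamine and plated at 5000-40,000 cells/well according to doubling time. After 24 h preincubation, a Tz plate was TCA-fixed. Five concentrations (10-fold or 1/2 log dilutions) were applied for 48 h at 37 °C. SRB staining read at 515 nm. IC50 taken from [(Ti-Tz)/(C-Tz)]×100 = 50.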

[8] = system: T47D; experiment: Cytotoxicity against human T47D cells assessed as cell growth at 10 uM; conditions: read-out: Activity
Outline: (§3)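 NCI-60 screen: cells grown in RPMI 1640 with 5% FBS and 2 mM L-glutamine, plated at 5000–40,000 cells/well according to doubling time, and preincubated 24 h at 37 °C, 5% CO2. The single 10 µM dose (DMSO stock) was added, then incubated 48 h. Cells were TCA-fixed and stained with 0.4% SRB, read at 515 nm, and growth % calculated against time-zero and control plates.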

[9] = system: UO-31; experiment: Cytotoxicity against human UO31 cells assessed as cell growth at 1 uM after 48 hrs by sulforhodamine B assay; conditions: UO-31, 48 h, read-out: Activity
[10] = system: DU-145; experiment: Growth inhibition of human DU145 cells after 48 hrs by sulforhodamine B assay; conditions: DU-145, 48 h
Outline: (§4)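 NCI five-dose SRB assay in RPMI 1640 with 5% FBS and 2 mM L-glutamine. Cells were preincubated 24 h, then exposed 48 h at 37 °C to five concentrations (10-fold or half-log serial dilutions from DMSO stocks). TCA fixation, SRB staining, and absorbance at 515 nm followed. IC50 was taken where [(Ti−Tz)/(C−Tz)]×100 = 50, with Tz as time-zero cell density.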

[11] = system: UACC-62; experiment: Cytotoxicity against human UACC62 cells assessed as cell growth at 1 uM after 48 hrs by sulforhodamine B assay; conditions: UACC-62, 48 h, read-out: Activity
[12] = system: SK-OV-3; experiment: Cytotoxicity against human SKOV3 cells assessed as cell growth at 1 uM after 48 hrs by sulforhodamine B assay; conditions: SK-OV-3, 48 h, read-out: Activity
[13] = Cytotoxicity against human Hs 578T cells assessed as cell growth at 100 nM after 48 hrs by sulforhodamine B assay; conditions: read-out: Activity
[14] = system: NCI-H522; experiment: Cytotoxicity against human NCI-H522 cells assessed as cell growth at 10 uM; conditions: read-out: Activity; outline: as §3
[15] = system: MOLT-4; experiment: Cytotoxicity against human MOLT4 cells assessed as cell growth at 0.01 uM after 48 hrs by sulforhodamine B assay; conditions: MOLT-4, 48 h, read-out: Activity
[16] = system: SK-MEL-5; experiment: Cytotoxicity against human SK-MEL-5 cells assessed as cell growth at 100 nM after 48 hrs by sulforhodamine B assay; conditions: SK-MEL-5, 48 h, read-out: Activity
[17] = system: SW-620; experiment: Growth inhibition of human SW620 cells after 48 hrs by sulforhodamine B assay; conditions: SW-620, 48 h; for CC50: read-out: LC50 (the source's name); outline: as §2
[18] = Growth inhibition of human Hs 578T cells after 48 hrs by sulforhodamine B assay; conditions: for CC50: read-out: LC50 (the source's name); outline: as §2
[19] = system: Malme-3M; experiment: Cytotoxicity against human MALME-3M cells assessed as cell growth at 10 uM after 48 hrs by sulforhodamine B assay; conditions: read-out: Activity
[20] = system: U-251; experiment: Cytotoxicity against human U251 cells assessed as cell growth at 10 uM; conditions: read-out: Activity; outline: as §3
[21] = system: SF-268; experiment: Cytotoxicity against human SF268 cells assessed as cell growth at 10 uM; conditions: read-out: Activity; outline: as §3
[22] = system: COLO 205; experiment: Cytotoxicity against human COLO205 cells assessed as cell growth at 1 uM after 48 hrs by sulforhodamine B assay; conditions: COLO 205, 48 h, read-out: Activity; outline: as §1
[23] = Cytotoxicity against human RPMI8266 cells assessed as cell growth at 0.01 uM after 48 hrs by sulforhodamine B assay; conditions: read-out: Activity
[24] = system: UO-31; experiment: Cytotoxicity against human UO31 cells assessed as cell growth at 10 uM; conditions: read-out: Activity; outline: as §3
[25] = system: IGROV-1; experiment: Cytotoxicity against human IGROV1 cells assessed as cell growth at 1 uM after 48 hrs by sulforhodamine B assay; conditions: IGROV-1, 48 h, read-out: Activity
[26] = system: SK-OV-3; experiment: Cytotoxicity against human SKOV3 cells assessed as cell growth at 100 nM after 48 hrs by sulforhodamine B assay; conditions: SK-OV-3, 48 h, read-out: Activity
[27] = system: 786-0; experiment: Growth inhibition of human 786-0 cells after 48 hrs by sulforhodamine B assay; conditions: 786-0, 48 h; for CC50: read-out: LC50 (the source's name); outline: as §4
[28] = system: DU-145; experiment: Cytotoxicity against human DU145 cells assessed as cell growth at 0.001 uM after 48 hrs by sulforhodamine B assay; conditions: DU-145, 48 h, read-out: Activity

SMILES | growth at 0.1 µM [1] [%] | growth at 0.01 µM [2] [%] | growth at 0.1 µM [3] [%] | growth at 1 µM [4] [%] | growth at 0.1 µM [5] [%] | growth at 0.01 µM [6] [%] | GI50 [7] [nM] | TGI [7] [µM] | CC50 [7] [µM] | growth at 10 µM [8] [%] | growth at 1 µM [9] [%] | GI50 [10] [nM] | TGI [10] [nM] | growth at 1 µM [11] [%] | growth at 1 µM [12] [%] | growth at 0.1 µM [13] [%] | growth at 10 µM [14] [%] | growth at 0.01 µM [15] [%] | growth at 0.1 µM [16] [%] | GI50 [17] [nM] | further results
COc1cc(C)cc(-c2c(-c3ccnc(-c4ccc(N(C)C)cc4)c3)cnn2CC#N)c1 | 14 | 81 | -43 | 2 | -26 | 38 | 204 | > 100 | > 100 | 46.5 | 12 | 113 | 334 | 18 | 36 | 23 | -23.6 | 81 | -21 | 39.4 | TGI [17]: > 100 µM; CC50 [17]: > 100 µM; GI50 [18]: 166 nM; TGI [18]: > 100 µM; CC50 [18]: > 100 µM; growth at 10 µM [19]: 13%; growth at 10 µM [20]: 11.2%; growth at 10 µM [21]: 26.4%; growth at 1 µM [22]: 3%; growth at 0.01 µM [23]: 78%; growth at 10 µM [24]: 22.1%; growth at 1 µM [25]: 9%; growth at 0.1 µM [26]: 37%; GI50 [27]: 85.3 nM; TGI [27]: > 100 µM; CC50 [27]: > 100 µM; growth at 0.001 µM [28]: 102%
Cc1cc(O)cc(-c2nn(CC#N)cc2-c2ccnc(-c3ccc(N(C)C)cc3)c2)c1 | 81 | 86 | 90 | 14 | 98 | 81 | 4150 | 15.8 | > 100 | 17.7 | 19 | 2750 | 8570 | 10 | -11 | 82 | 14.5 | 96 | 82 | 2830 | LC50 [10]: 53.2 µM; TGI [17]: 17.5 µM; CC50 [17]: > 100 µM; GI50 [18]: 2130 nM; TGI [18]: 7 µM; CC50 [18]: > 100 µM; growth at 10 µM [19]: -19%; growth at 10 µM [20]: 17.1%; growth at 10 µM [21]: 59.5%; growth at 1 µM [22]: -59%; growth at 0.01 µM [23]: 99%; growth at 10 µM [24]: 52.4%; growth at 1 µM [25]: 24%; growth at 0.1 µM [26]: 101%; GI50 [27]: 3410 nM; TGI [27]: 16.6 µM; CC50 [27]: > 100 µM; growth at 0.001 µM [28]: 103%
COc1cc(C)cc(-c2nn(CC#N)cc2-c2ccnc(-c3ccc(N(C)C)cc3)c2)c1 | 43 | 89 | 8 | -8 | -3 | 91 | 1010 | 45.5 | > 100 | 39 | 18 | 319 | 1110 | 12 | -24 | -19 | -14.9 | 93 | -22 | 332 | LC50 [10]: > 100 µM; TGI [17]: > 100 µM; CC50 [17]: > 100 µM; GI50 [18]: 264 nM; TGI [18]: 0.695 µM; CC50 [18]: > 100 µM; growth at 10 µM [19]: 5%; growth at 10 µM [20]: -9.99%; growth at 10 µM [21]: 24.5%; growth at 1 µM [22]: -74%; growth at 0.01 µM [23]: 110%; growth at 10 µM [24]: 37.9%; growth at 1 µM [25]: 5%; growth at 0.1 µM [26]: -6%; GI50 [27]: 420 nM; TGI [27]: 5.43 µM; CC50 [27]: > 100 µM; growth at 0.001 µM [28]: 103%
